SMILES strings stand for the structures. Active and inactive are the calls of the source. No cut-off for these calls is given here.

For data set [1], the system named is A549. Briefly: Cytotoxicity against human A549 cells assessed as cell death at 100 uM after 18 hrs by propidium iodide staining-based FACS flow cytometric analysis. In kind it is functional. (In general: In flow cytometry, cells or beads pass a laser one at a time.)
The subject of data set [2] is MCF7. In words: Cell cycle arrest in human MCF7 cells assessed as accumulation at S phase at 100 uM after 18 hrs by propidium iodide staining-based FACS flow cytometric analysis (reference value: 12.6%). In kind it is functional.
The subject of data set [3] is A549. In words: Cell cycle arrest in human A549 cells assessed as accumulation at S phase at 100 uM after 18 hrs by propidium iodide staining-based FACS flow cytometric analysis (reference value: 17.8%). In kind it is functional.
Data set [4] has as its system MCF7. In words: Cytotoxicity against human MCF7 cells at 50 uM by LDH assay. In kind it is functional, cell-based.
The nature of data set [5]: Cytotoxicity against human SH-SY5Y cells at 20 uM by LDH assay. In kind it is cell-based.
For data set [6], the target named is T1, NAD-dependent protein deacetylase sirtuin-1 (Homo sapiens) (UniProt Q96EB6).
T1 sequence (whole entry): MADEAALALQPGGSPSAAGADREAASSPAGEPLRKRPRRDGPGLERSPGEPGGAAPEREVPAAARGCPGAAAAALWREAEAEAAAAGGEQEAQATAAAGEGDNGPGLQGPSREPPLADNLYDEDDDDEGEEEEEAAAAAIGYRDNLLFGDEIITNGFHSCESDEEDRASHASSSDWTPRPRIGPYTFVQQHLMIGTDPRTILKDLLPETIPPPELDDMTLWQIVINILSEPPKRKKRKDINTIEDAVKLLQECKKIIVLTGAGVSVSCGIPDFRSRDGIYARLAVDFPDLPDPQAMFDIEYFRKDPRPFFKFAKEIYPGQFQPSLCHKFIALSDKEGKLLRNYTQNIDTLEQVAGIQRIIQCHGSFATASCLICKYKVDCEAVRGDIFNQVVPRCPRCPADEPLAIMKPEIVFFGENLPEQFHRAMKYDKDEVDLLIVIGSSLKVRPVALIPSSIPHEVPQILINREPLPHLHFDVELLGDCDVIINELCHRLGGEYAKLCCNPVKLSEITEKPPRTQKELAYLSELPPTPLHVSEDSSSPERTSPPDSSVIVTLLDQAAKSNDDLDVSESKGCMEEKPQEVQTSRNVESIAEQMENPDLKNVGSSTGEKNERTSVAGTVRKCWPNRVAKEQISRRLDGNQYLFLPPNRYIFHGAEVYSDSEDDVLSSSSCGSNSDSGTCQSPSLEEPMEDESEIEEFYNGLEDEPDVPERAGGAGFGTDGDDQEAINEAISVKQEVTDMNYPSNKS
In words: Inhibition of SIRT1 in etoposide-induced human SH-SY5Y cells assessed as increase in p53 acetylation at Lys382 at 20 uM after 5 hrs by Western blotting analysis. In kind it is cell-based. Summed up: (§1)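 ARPE-19 or SH-SY5Y cells seeded 24 h ahead, then given 20 μM compound and 100 μM etoposide together for 5 h before harvest. Acetylated p53 detected by Western blot. Mean ± SEM of 2 independent experiments.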
For orientation: In western blotting, separated proteins are transferred to a membrane and probed.

Data set [7] has as its target T1, NAD-dependent protein deacetylase sirtuin-1 (Homo sapiens). Briefly: Inhibition of SIRT1 in etoposide-induced human ARPE19 cells assessed as increase in p53 acetylation at Lys382 at 20 uM after 5 hrs by Western blotting analysis. In kind it is cell-based. A digest of the protocol:
as §1

Data set [8] has as its target T2, NAD-dependent protein deacetylase sirtuin-1 (Homo sapiens, UniProt Q96EB6).
T2 sequence (Q96EB6 whole entry): T1 sequence (whole entry)
Briefly: Inhibition of human recombinant GST-tagged SIRT1 using KI177 as substrate preincubated for 5 mins followed by enzyme addition measured after 1 hr by fluorescence assay. A digest of the protocol: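 Fluor de Lys deacetylation assay. […] Mix preincubated 5 min at room temperature, started with enzyme, run 1 h at 37°C. Developer with 2 mM nicotinamide then added for 45 min at 37°C before fluorescence reading.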

For data set [9], the target named is T3, NAD-dependent protein deacetylase sirtuin-3, mitochondrial (Homo sapiens) (UniProt Q9NTG7).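 Note: recombinant His-tagged human SIRT3 with KI179 substrate, fluorescence read after 1 h, inhibition expressed relative to control.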
T3 sequence (whole entry): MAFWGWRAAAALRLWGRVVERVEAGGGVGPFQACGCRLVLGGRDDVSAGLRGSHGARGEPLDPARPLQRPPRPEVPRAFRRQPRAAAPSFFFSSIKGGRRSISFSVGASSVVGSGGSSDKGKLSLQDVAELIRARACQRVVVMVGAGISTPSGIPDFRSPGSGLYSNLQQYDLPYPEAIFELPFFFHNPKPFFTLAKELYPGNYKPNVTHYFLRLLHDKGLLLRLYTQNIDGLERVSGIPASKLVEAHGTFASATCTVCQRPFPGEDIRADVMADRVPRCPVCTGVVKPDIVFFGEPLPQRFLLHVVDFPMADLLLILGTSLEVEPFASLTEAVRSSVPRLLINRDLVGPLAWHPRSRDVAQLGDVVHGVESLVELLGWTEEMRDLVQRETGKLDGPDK
Conditions: at 50 µM.

Data set [10] deals with T1, NAD-dependent protein deacetylase sirtuin-1 (Homo sapiens). Particulars: at 50 µM.

For `COc1ccc(C(=O)CNC(=O)[C@H](CCCCNC(C)=S)NC(=O)OCc2ccccc2)cc1`, the outcome in the data set on A549 [1] and in the data set with MCF7 [4] was inactive. Also, the values for the Activity (with MCF7 [2]; with A549 [3]; in [5]) were 5.8%, 7.7% and “Non-toxic”, respectively. For the same compound, the inhibition entry in data set [6] and in data set [7] was “Active” throughout. Besides, in data set [8], the 50% inhibitory concentration (IC50) is 890 nM. Moreover, the inhibition in data set [9] was 82%; in [10] it was 97%.

A word on the inhibition: it is the change of the read-out against control, counted positive when it falls. The IC50 is the concentration needed to halve the response being measured.

The record behind these values is ChEMBL document CHEMBL2417552, “Screen of pseudopeptidic inhibitors of human sirtuins 1-3: two lead compounds with antiproliferative effects in cancer cells” (J Med Chem, 2013).
